Source: ChEMBL document CHEMBL1142963, “Novel sigma receptor ligands: synthesis and biological profile” (J Med Chem, 2007)
Activity calls are given as the source filed them. No cut-off for these calls is given here.

Columns and labels:
Rattus norvegicus = organism: Rattus norvegicus; test: Increase of caspase 3 cleavage in albino Wistar rat primary astroglial cells at 25 uM after 24 hrs relative to control; type: functional
Procedure, shortened: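 Primary astrocytes from 1–2-day-old Wistar rat brains were grown 14 DIV, then exposed to ligand 25 µM for 24 h. Cells were lysed and sonicated, and 30 µg protein was run on 10% SDS-PAGE. Mean ± SD of four experiments; t test.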

[1] = biological target: 5-hydroxytryptamine receptor 2A (Rattus norvegicus, UniProt P14842); test: Displacement of [3H]ketanserin from rat cortex 5HT2A receptor
Procedure, shortened: (§1)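 Rat brain tissue by target: striatum for D1, D2 and DAT; olfactory tubercle for D3; cortex for muscarinic, 5-HT3, 5-HT2A, α1, α2, H1, NMDA and SERT; guinea pig cortex for 5-HT4. Inhibitors at seven to nine concentrations. After incubation, samples were filtered on glass fibre filters, washed three times with ice-cold buffer and counted by liquid scintillation. Ki values were derived by curve fitting.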

[2] = biological target: T1, 5-hydroxytryptamine receptor 3A (Rattus norvegicus, UniProt P35563); test: Displacement of [3H]LY278584 from rat cortex 5HT3 receptor; procedure, shortened: as §1
T1 sequence (P35563 whole entry): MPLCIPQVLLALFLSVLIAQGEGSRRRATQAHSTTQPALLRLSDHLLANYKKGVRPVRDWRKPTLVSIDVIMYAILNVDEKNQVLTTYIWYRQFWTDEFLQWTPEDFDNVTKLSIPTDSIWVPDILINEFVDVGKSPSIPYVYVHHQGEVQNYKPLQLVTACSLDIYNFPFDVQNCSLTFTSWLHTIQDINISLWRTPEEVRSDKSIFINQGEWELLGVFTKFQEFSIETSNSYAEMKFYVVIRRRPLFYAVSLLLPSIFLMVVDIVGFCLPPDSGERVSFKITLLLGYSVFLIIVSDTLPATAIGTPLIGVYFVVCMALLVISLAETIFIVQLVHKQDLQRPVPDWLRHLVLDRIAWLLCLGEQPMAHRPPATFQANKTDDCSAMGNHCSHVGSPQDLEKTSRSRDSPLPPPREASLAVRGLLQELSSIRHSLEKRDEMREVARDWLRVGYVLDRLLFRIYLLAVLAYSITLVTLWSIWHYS

[3] = biological target: 5-hydroxytryptamine receptor 6 (Rattus norvegicus, UniProt P31388); test: Displacement of [3H]5HT from rat cloned 5HT6 receptor expressed in HEK293 cells; type: cell-based
Procedure, shortened: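 Membranes from HEK-293 cells expressing cloned rat 5-HT6 receptor. Inhibitors at seven to nine concentrations. After incubation, samples were filtered on glass fibre filters, washed three times with ice-cold buffer and counted by liquid scintillation. Ki values were derived by curve fitting.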

[4] = biological target: T2, Adrenergic receptor alpha-1 (Rattus norvegicus, UniProt P15823+P23944+P43140); test: Displacement of [3H]prazosin from rat cortex adrenergic alpha-1 receptor; procedure, shortened: as §1
T2 sequence (P15823 whole entry): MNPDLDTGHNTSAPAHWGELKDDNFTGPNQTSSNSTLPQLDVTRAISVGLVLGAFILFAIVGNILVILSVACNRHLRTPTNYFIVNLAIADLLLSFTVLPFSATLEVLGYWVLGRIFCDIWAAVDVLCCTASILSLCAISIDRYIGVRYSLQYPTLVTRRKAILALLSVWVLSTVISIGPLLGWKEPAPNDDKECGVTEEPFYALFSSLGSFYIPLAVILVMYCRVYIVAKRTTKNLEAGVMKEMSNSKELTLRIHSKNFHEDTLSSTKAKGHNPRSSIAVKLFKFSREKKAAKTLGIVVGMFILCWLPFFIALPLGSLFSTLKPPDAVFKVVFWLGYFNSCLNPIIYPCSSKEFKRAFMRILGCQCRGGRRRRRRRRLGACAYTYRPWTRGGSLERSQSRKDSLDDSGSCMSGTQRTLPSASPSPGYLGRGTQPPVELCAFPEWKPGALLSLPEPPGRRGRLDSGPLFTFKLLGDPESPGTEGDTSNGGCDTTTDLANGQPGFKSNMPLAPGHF
T2 sequence (P23944 whole entry): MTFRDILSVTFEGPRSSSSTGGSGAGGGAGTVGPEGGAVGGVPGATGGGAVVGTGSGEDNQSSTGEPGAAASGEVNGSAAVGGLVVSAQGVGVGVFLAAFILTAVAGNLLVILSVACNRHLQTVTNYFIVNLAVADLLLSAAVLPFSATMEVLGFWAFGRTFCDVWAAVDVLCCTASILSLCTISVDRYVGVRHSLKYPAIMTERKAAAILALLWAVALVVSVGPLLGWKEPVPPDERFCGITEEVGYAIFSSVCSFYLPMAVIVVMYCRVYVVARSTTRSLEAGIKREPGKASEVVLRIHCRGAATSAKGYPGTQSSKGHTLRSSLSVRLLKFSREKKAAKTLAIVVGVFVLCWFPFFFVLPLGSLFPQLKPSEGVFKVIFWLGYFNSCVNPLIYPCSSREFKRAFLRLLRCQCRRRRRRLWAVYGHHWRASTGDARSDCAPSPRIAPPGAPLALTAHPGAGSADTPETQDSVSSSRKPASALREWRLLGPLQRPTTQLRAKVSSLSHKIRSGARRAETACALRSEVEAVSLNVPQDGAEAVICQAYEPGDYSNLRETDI
T2 sequence (P43140 whole entry): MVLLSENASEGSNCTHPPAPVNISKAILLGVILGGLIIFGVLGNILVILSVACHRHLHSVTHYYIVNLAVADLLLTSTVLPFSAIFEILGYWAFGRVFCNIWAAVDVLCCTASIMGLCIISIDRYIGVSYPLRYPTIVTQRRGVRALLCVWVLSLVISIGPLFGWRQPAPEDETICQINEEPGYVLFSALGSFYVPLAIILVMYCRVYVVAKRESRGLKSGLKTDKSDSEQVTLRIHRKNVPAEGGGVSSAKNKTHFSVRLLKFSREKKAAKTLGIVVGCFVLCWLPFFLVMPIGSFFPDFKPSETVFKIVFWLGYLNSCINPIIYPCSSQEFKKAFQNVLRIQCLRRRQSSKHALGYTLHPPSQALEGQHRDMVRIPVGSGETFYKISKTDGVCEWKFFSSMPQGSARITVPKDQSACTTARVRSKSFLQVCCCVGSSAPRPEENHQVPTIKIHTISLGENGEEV

Glutamate NMDA receptor = test: Displacement of [3H]CGP-39653 from rat cortex NMDA receptor; procedure, shortened: as §1
[5] = Displacement of [3H]MK-801 from rat cortex NMDA channel; procedure, shortened: as §1

Sequence of 5-hydroxytryptamine receptor 2A (P14842 whole entry): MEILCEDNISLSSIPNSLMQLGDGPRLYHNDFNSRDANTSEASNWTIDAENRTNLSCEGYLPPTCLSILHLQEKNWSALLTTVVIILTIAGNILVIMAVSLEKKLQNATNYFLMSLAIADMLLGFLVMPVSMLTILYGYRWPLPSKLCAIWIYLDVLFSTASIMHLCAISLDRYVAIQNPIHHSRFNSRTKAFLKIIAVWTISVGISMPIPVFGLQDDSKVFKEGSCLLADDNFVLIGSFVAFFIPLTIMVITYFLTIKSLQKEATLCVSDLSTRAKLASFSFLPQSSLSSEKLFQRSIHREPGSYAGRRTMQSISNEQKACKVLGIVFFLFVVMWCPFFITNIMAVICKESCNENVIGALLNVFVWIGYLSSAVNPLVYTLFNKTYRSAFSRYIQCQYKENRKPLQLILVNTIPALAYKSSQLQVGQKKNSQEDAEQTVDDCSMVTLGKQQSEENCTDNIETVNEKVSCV
Sequence of 5-hydroxytryptamine receptor 6 (P31388 whole entry): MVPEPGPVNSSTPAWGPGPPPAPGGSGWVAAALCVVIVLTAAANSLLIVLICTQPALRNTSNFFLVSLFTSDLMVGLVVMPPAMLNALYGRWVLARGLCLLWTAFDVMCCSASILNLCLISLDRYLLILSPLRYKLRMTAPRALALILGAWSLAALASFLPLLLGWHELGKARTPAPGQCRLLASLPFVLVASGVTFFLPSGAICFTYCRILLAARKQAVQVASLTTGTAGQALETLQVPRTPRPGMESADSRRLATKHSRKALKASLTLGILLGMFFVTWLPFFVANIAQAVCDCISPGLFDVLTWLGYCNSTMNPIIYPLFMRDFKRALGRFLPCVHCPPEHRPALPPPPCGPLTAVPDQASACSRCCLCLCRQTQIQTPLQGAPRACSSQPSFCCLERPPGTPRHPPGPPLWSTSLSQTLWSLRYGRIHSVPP

COC(=O)C1(c2ccc(C)cc2)CC1CN1CCC(O)(c2ccccc2)CC1 (configuration not stated)
Activity (Rattus norvegicus): Active
Ki [1]: 3.15 µM
Ki [2]: > 10 µM
Ki [3]: > 10 µM
Ki [4]: 0.605 µM
Ki (Glutamate NMDA receptor): > 10 µM
Ki [5]: > 10 µM
